Screens from PubChem.
Most compounds without a hit are left out; they make up all but 3.1% or so of the library.
Ecoli rRNA inh: inhibitors of bacterial rRNA selective over humanized ribosomes; E. coli WT GFP vs humanized-ribosome RFP mutants, fluorescence, 24 h; hits give low values; DMSO median 0, no signal -100; GFP signal change (wild-type ribosome), % (concentration not given with the values); 350,000 compounds, 1.6% hits; AID 720706;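 active means significant combined selectivity score with lowered wild-type GFP, culture density cut under 30%, mutant RFP and density less affected; inactive means any of these conditions unmet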
E-selectin induc: E-selectin induction on HUVECs | activation, % at 7.58 µM | P16581 | 260,000 compounds, 0.37% hits | HUVEC E-selectin immunofluorescence imaging; normalized: neutral wells 0, TNF-alpha wells 100;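 active means mean E-selectin-positive cell signal at least 10% of the positive control, reached in at least 60% of replicates, without over 20% cell loss; inconclusive means no rule given, readout overlaps actives, possibly toxicity-flagged; inactive means the rest, including those meeting only one limit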
Target sequence (P16581 whole entry, looked up): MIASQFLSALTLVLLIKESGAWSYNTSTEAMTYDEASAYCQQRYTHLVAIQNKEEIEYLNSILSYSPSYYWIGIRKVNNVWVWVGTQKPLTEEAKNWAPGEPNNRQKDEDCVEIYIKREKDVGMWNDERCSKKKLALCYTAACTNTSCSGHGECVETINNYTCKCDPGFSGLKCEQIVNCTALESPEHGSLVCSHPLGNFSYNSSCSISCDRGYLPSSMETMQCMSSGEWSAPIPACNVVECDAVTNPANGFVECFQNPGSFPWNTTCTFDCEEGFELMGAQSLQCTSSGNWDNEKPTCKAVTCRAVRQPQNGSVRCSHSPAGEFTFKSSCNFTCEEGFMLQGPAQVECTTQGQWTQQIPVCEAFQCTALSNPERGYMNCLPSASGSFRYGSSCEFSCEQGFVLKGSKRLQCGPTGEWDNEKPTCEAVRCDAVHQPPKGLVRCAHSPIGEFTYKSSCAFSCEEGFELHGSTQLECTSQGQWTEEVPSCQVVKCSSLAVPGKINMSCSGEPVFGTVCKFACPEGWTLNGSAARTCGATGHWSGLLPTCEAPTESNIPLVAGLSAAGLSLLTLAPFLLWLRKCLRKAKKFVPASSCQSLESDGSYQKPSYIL
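assay system = HUVEC, human umbilical vein endothelial cells | input = 3,000 HUVEC seeded per well | medium = EGM-2 growth medium on 0.1% gelatin-coated wells | dosing = one compound dose added by pin transfer | signal = immunofluorescence imaging | read-out basis = % PE-positive cells | control set = TNF-alpha, DMSO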
Cneo AK release: Cryptococcus neoformans lysis via adenylate kinase release; C. neoformans lysis, adenylate kinase release luminescence, 4 h; normalised: neutral wells 0, clomiphene wells 100; lysis activity, % at 15 µM; 360,000 compounds, 0.2% hits; AID 651654;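 active means mean lysis activity across replicates of at least 80%, whatever share of replicates individually reach that level; inactive means mean lysis activity below 80%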
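Assay system: Cryptococcus neoformans yeast cells / Dosing: single-point compound dose / Timing: 4 h at 37 °C static, read 1 h later / Measured by: luminescence of released adenylate kinase using an AK detection reagent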
DENV2 CPE: DENV2-induced cell death inhibition. DENV2-infected cells, cytopathic effect rescue, plate reader. CPE inhibition, % at 9.99 µM. 350,000 compounds, 1.7% hits. AID 651640; in the data active means CPE inhibition above about 20%, passing the limit was not always enough; inconclusive means no clear call, values can overlap the other calls; tested in BHK-21 cells;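 further: 0% = median of neutral control wells and 100% = median of positive control wells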
miR-122 sensor: miR-122 inhibition in Huh7 cells; activation (reporter increase), % at 12.5 µM; 340,000 compounds, 0.3% hits; Huh7 miR-122 Renilla luciferase sensor, 48 h; neutral wells = 0, positive control = 100;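 active means mean replicate activation score at least 90 and every replicate individually at or above 90; inconclusive means only one of the two criteria met; inactive means neither criterion met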;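 further: higher luciferase means less miR-122 activity so hits act as miR-122 inhibitors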
Active calls of the source: *; u = inconclusive; x = no result given; [ ] = another dose, or the depositor's remark.

SMILES | Ecoli rRNA inh | E-selectin induc | Cneo AK release | DENV2 CPE | miR-122 sensor
Cc1ccc([C@@H]2CC=C(C(=O)O)[C@H](c3ccccc3)N2S(=O)(=O)c2ccccc2C)cc1 | -12 | 0 | -1 | -14 | 4
O=C(CSc1ccncc1)Nc1ccc2ccccc2c1 | -31* | 19 | x | 2 | 0
Cn1cnc(S(=O)(=O)N2C[C@@H](O)COC[C@@H]3O[C@H](CC(=O)N4CCN(c5ccccc5)CC4)CC[C@H]32)c1 | -1 | 0 | 1 | -4 | -1[16.7 µM]
Cc1ccc(S(=O)(=O)Nc2ccc3c(c2)C(=O)N([C@@H](C)CO)C[C@@H](C)[C@@H](CN(C)C(=O)Nc2ccc(F)cc2)OCCCC[C@H](C)O3)cc1 | 1 | x | -3 | -1 | 12[16.7 µM]
C[C@@H]1CN([C@@H](C)CO)C(=O)Cc2cc(NC(=O)Nc3ccc(F)cc3)ccc2O[C@H]1CN(C)Cc1ccncc1 | 1 | -13 | -1 | -7 | -11[16.7 µM]
COCCCNC1=C(Cl)C(=O)c2ccccc2C1=O | -40* | 0 | -2 | -18 | -1
Nc1ccn([C@@H]2O[C@H](C(=O)N3CCN(c4ccc(Cl)cn4)CC3)[C@@H](O)[C@H]2O)c(=O)n1 | 9 | -1 | 0 | 11 | -6
CC1(Cc2cccc(F)c2)C(=O)Nc2ccc(-c3cccnc3)cc21 (centres undefined) | -52 | 0 | 0 | 54* | 22
O=C(/C=C\c1ccccc1OC(=O)c1ccccc1F)c1cc2ccccc2o1 | -23* | x | -3 | 9 | 31
C[C@@H](O)C#Cc1ccc([C@@H]2[C@H](CO)N3CCCCN(C(=O)c4ccc(F)cc4)C[C@@H]23)cc1 | 0 | 0 | -1 | 10 | -24[16.7 µM]
N/C(Cc1ccc(Cl)cc1Cl)=N\OC(=O)c1ccccc1 | -31* | 0 | x | -1 | -13
CC(=O)N1[C@@H](CO)[C@H](c2ccccc2)[C@@H]1CN(CC(C)C)C(=O)c1ccccn1 | -1 | 0 | 9 | 27* | 42[16.7 µM]
CC1(C)CC(=O)C2=C(C1)Nc1cc3c(cc1C2c1ccc(F)cc1)OCO3 (centres undefined) | x | x | -1 | x | 3
CCC(=O)N1C[C@H](C)[C@H](OC)CN(C)C(=O)c2cc(NC(=O)CC(F)(F)F)ccc2OC[C@H]1C | 0 | 0 | x | 1 | x
Cc1ccc(CNC(=O)CSc2ccc(-c3cccs3)nn2)cc1 | 9 | x | 17 | 20* | -6
C[C@@H]1CN([C@H](C)CO)C(=O)c2ccccc2-c2ccccc2CO[C@@H]1CN(C)C(=O)C1CC1 | 3 | x | x | x | x
COc1ccc2c3c(n(C)c2c1)[C@@H](CO)N(C(C)=O)CC31CN(C(=O)c2ccccc2)C1 | 0 | x | x | x | x
O=C(NCC[C@@H]1CC[C@@H](NC(=O)C2CCOCC2)[C@@H](CO)O1)Nc1ccc(Cl)cc1 | -4 | 0 | -7 | 38* | x
COc1cc(/C=C/C(=O)OCC(=O)Nc2ccc(C)c(S(=O)(=O)N3CCCCC3)c2)ccc1O | -12 | 0 | 1 | 5 | 1
Cc1ccc(S(=O)(=O)NCc2csc(-c3cccs3)n2)cc1 | -3 | 7 | x | -3 | x
CCC(C)NCCOc1ccc(C(C)(C)c2ccccc2)cc1 (centres undefined) | -53* | 4 | -3 | -3 | 10
O=C1NC(=S)S/C1=C\C=C\c1ccc([N+](=O)[O-])o1 | -60 | 248* | 1 | -3 | u
N#Cc1cccc(-c2ccc(C3[C@@H]4CN(C(=O)Cc5ccccc5)C[C@H]3N4)cc2)c1 (some centres undefined) | -4 | -1 | x | 3 | x
O=C(C1CCCCC1)N1CC(=O)N2[C@H](CO)[C@@H](c3ccc(-c4cccnc4)cc3)[C@@H]2C1 | 3 | 0 | x | 13 | x
O=C(NCc1ccccc1)[C@@H]1[C@@H](CO)[C@@H]2Cn3c(cccc3=O)[C@@H]2N1Cc1ccccc1F | 2 | -1 | -4 | 23* | x
SMILES | Ecoli rRNA inh | E-selectin induc | Cneo AK release | DENV2 CPE | miR-122 sensor
C[C@@H]1CCCCO[C@@H](CN(C)Cc2ccncc2)[C@H](C)CN([C@@H](C)CO)C(=O)c2cc(NS(=O)(=O)c3ccc(Cl)cc3)ccc2O1 | -4 | 0 | 0 | 60* | -8[16.7 µM]
O=C1/C(=C/c2cccs2)SC(=S)N1c1cccc(O)c1 | -5 | 52* | x | -1 | -8
COCCNC(=O)C1CCCN(C(=O)c2cc(C)nn2C(C)(C)C)CC1 (centres undefined) | 13 | 0 | -1 | 21* | -1
Cc1cc(C(=O)Nc2cccc3c2O[C@H](CN(C)S(=O)(=O)c2ccc(Cl)cc2)[C@@H](C)CN([C@@H](C)CO)C3=O)n(C)n1 | 1 | 0 | -3 | 5 | -1[16.7 µM]
CC(C)CC#Cc1ccc2c(c1)O[C@@H](CN(C)C(=O)c1cnccn1)[C@@H](C)CN([C@@H](C)CO)S2(=O)=O | 1 | 1 | -4 | 36* | 10[16.7 µM]
CC(C)CNC(=S)N1CCC(c2nc(-c3ccc(F)cc3)no2)CC1 | -26* | 0 | 16 | 2 | 3
O=C(NCCc1ccccc1)c1ccccc1NC(=O)C1CCCCC1C(=O)O (centres undefined) | -2 | 7 | x | 44* | x
CC1CCCC(C)N1C(=O)CSc1nc2c(c(=O)n(C)c(=O)n2C)n1C (centres undefined) | -1 | 27* | -3 | u | -4
Clc1cccc(Cl)c1CSc1nnc(CN2CCOCC2)n1-c1ccccc1 | x | x | -1 | x | 126*
CCOC(=O)C1=CN(Cc2cccc(Br)c2)S(=O)(=O)N(C)C1C (centres undefined) | -20 | -1 | -1 | 37* | -1
CO[C@H]1CN(C)C(=O)c2cc(NC(C)=O)ccc2OC[C@@H](C)N(CC2CCCCC2)C[C@H]1C | 2 | 0 | -5 | x | -9[16.7 µM]
N#CC1c2ccccc2-c2ccccc2N1C(=O)c1ccccc1 (centres undefined) | -14 | 3 | -1 | 1 | 98*
COCC(=O)N(C)C[C@H]1Oc2ncc(-c3ccccc3OC)cc2C(=O)N([C@@H](C)CO)C[C@@H]1C | 1 | 0 | -4 | 21* | -1[16.7 µM]
CCCCNC(=O)N(O)C1N(/N=C/c2ccccc2F)C(=S)SC1(C)C (centres undefined) | 5 | 0 | -1 | 5 | 116*
Cc1cccc(C)c1Cn1c(C)c(C(=O)NCc2ccc(C#N)cc2)sc1=O | -12 | x | -1 | -3 | x
